Laboratory results: ChEMBL document CHEMBL4311940, “Design, Synthesis, and Biological Evaluation of 4-Methyl Quinazoline Derivatives as Anticancer Agents Simultaneously Targeting Phosphoinositide 3-Kinases and Histone Deacetylases” (J Med Chem, 2019)
pIC50: −log10 of the molar value.

Key:
HCT-116 [1] = assay: Induction of apoptosis in human HCT116 cells assessed as early apoptotic cells at 100 nM after 48 hrs by Annexin V-FITC/propidium iodide staining-based flow cytometric analysis (reference value: 1.33%); assay type: functional
HCT-116 [2] = assay: Induction of apoptosis in human HCT116 cells assessed as necrotic cells at 500 nM after 48 hrs by Annexin V-FITC/propidium iodide staining-based flow cytometric analysis (reference value: 5.23%); assay type: functional
[3] = Mutagenicity in Salmonella typhimurium TA98 at 5 to 500 ug/plate in absence of s9 mix by Ames test; assay type: toxicity; conditions: salmonella enterica subsp. enterica serovar typhimurium
Method in brief: (§1)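 Plate incorporation method at 5, 50 and 500 μg/plate, with and without S9 activation. At least three plates per dose, incubated 72 h at 37 °C, revertants counted. Mean revertants compared with vehicle and positive controls.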

HCT-116 [4] = assay: Induction of apoptosis in human HCT116 cells assessed as early apoptotic cells at 20 nM after 48 hrs by Annexin V-FITC/propidium iodide staining-based flow cytometric analysis (reference value: 1.33%); assay type: functional
[5] = AUC (0 to t) in ICR mouse at 3 mg/kg, iv measured after 0.033 to 24 hrs by LC/MS/MS analysis; assay type: ADME, organism-based; design: dose 3 mg/kg, time upper 24 hr, time lower 0.033 hr, route intravenous; conditions: in vivo
Method in brief: (§2)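 ICR mice; iv 3 mg/kg in 10% DMSO/saline (3 mice/group), blood at 0.033, 0.083, 0.25, 0.5, 1, 2, 4, 8, 12, 24 h; po 30 mg/kg as 0.5% cmc/0.3% Tween 80 suspension (5 mice/group), blood at 0.083–24 h. Plasma extracted with acetonitrile, LC/MS/MS; parameters by noncompartmental analysis.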

HCT-116 [6] = assay: Induction of apoptosis in human HCT116 cells assessed as necrotic cells at 100 nM after 48 hrs by Annexin V-FITC/propidium iodide staining-based flow cytometric analysis (reference value: 5.23%); assay type: functional
[7] = Cmax in ICR mouse at 3 mg/kg, iv measured after 0.033 to 24 hrs by LC/MS/MS analysis; assay type: ADME, organism-based; design: dose 3 mg/kg, route intravenous; conditions: in vivo; method in brief: as §2
Histone deacetylase 8 = Histone deacetylase 8 (Homo sapiens, UniProt Q9BY41); assay: Inhibition of recombinant human full length C-terminal His-tagged HDAC8 expressed in baculovirus infected Sf9 insect cells using Ac-peptide as substrate preincubated for 15 mins followed by substrate addition and measured after 1 hr
Sequence of Histone deacetylase 8 (Q9BY41 whole entry, canonical isoform): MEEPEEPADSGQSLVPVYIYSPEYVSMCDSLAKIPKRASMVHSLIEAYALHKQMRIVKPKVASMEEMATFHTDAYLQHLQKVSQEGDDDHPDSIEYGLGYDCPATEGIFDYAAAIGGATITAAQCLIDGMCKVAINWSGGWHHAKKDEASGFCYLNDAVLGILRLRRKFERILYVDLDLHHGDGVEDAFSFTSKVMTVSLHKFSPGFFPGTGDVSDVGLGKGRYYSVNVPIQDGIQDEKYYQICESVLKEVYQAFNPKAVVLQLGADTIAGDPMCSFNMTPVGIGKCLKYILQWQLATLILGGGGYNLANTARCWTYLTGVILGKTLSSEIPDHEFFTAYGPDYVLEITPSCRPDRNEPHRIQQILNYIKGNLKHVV
Method in brief: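 Recombinant HDAC isoforms mixed with serially diluted compound in assay buffer for 15 min at room temperature. Ac-peptide substrate then added and incubated 1 h at room temperature. Signal read on a plate reader; IC50 by curve fitting.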

[8] = Mutagenicity in Salmonella typhimurium TA1535 at 5 to 500 ug/plate in presence of s9 mix by Ames test; assay type: toxicity, subcellular; conditions: salmonella enterica subsp. enterica serovar typhimurium; method in brief: as §1
SW1990 = assay: Antiproliferative activity against human SW1990 cells after 96 hrs by MTT assay; assay type: functional, cell-based; conditions: SW1990, 96 h
[9] = Mutagenicity in Salmonella typhimurium TA97 at 5 to 500 ug/plate in presence of s9 mix by Ames test; assay type: toxicity, subcellular; conditions: salmonella enterica subsp. enterica serovar typhimurium; method in brief: as §1
[10] = molecular target: Serine/threonine-protein kinase mTOR (Homo sapiens, UniProt P42345); assay: Inhibition of recombinant human N-terminal FLAG-tagged mTOR (1362 to end amino acids) using ULight-4E-BP1 as substrate incubated for 1 hr by LANCE Ultra assay
Method in brief: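 mTOR protein, compound, ULight-4E-BP1 (Thr37/46) peptide and ATP in kinase buffer, 30 min at room temperature. LANCE detection buffer with EDTA and Eu-anti-phospho-4E-BP1 (Thr37/46) antibody added, then 1 h equilibration at room temperature. TR-FRET read; IC50 by curve fitting.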

NCI-H460 = assay: Antiproliferative activity against human NCI-H460 cells after 96 hrs by MTT assay; assay type: functional, cell-based; conditions: NCI-H460, 96 h
HCT-116 [11] = assay: Induction of apoptosis in human HCT116 cells assessed as necrotic cells at 20 nM after 48 hrs by Annexin V-FITC/propidium iodide staining-based flow cytometric analysis (reference value: 5.23%); assay type: functional
THP-1 = assay: Antiproliferative activity against human THP1 cells after 96 hrs by MTT assay; assay type: functional, cell-based; conditions: THP-1, 96 h
HCT-116 [12] = assay: Induction of apoptosis in human HCT116 cells assessed as live cells at 20 nM after 48 hrs by Annexin V-FITC/propidium iodide staining-based flow cytometric analysis (reference value: 89.6%); assay type: functional
[13] = Mutagenicity in Salmonella typhimurium TA102 at 5 to 500 ug/plate in absence of s9 mix by Ames test; assay type: toxicity; conditions: salmonella enterica subsp. enterica serovar typhimurium; method in brief: as §1
HCT-116 [14] = assay: Induction of apoptosis in human HCT116 cells assessed as early apoptotic cells at 500 nM after 48 hrs by Annexin V-FITC/propidium iodide staining-based flow cytometric analysis (reference value: 1.33%); assay type: functional
[15] = Toxicity in ip dosed ICR mouse assessed as maximum tolerated dose; assay type: organism-based; conditions: in vivo
Method in brief: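 Male ICR mice, 6−8 weeks old, given one dose; vehicle 0.5% cmc with Tween 80 for oral dosing, saline for intraperitoneal dosing. Clinical signs observed and body weights recorded for 7 consecutive days after dosing to set the maximum tolerated dose.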

[16] = Mutagenicity in Salmonella typhimurium TA102 at 5 to 500 ug/plate in presence of s9 mix by Ames test; assay type: toxicity, subcellular; conditions: salmonella enterica subsp. enterica serovar typhimurium; method in brief: as §1
NCI-H1299 = assay: Antiproliferative activity against human NCI-H1299 cells after 96 hrs by MTT assay; assay type: functional, cell-based; conditions: NCI-H1299, 96 h
[17] = Cmax in ICR mouse at 30 mg/kg, po measured after 0.083 to 24 hrs by LC/MS/MS analysis; assay type: ADME, organism-based; design: dose 30 mg/kg, route oral; conditions: in vivo; method in brief: as §2
[18] = Tmax in ICR mouse at 3 mg/kg, iv measured after 0.033 to 24 hrs by LC/MS/MS analysis; assay type: ADME, organism-based; conditions: in vivo
Method in brief: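 Male-unspecified ICR mice, 3 per group iv (3 mg/kg in 10% DMSO/saline) and 5 per group po (30 mg/kg in 0.5% cmc/0.3% Tween 80). Blood sampled 0.033 (iv) or 0.083 (po) to 24 h. Plasma extracted with acetonitrile, analysed by LC/MS/MS; noncompartmental analysis.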

HCT-116 [19] = assay: Induction of apoptosis in human HCT116 cells assessed as late apoptotic cells at 100 nM after 48 hrs by Annexin V-FITC/propidium iodide staining-based flow cytometric analysis (reference value: 3.87%); assay type: functional
Capan-2 = assay: Antiproliferative activity against human Capan2 cells after 96 hrs by MTT assay; assay type: functional, cell-based; conditions: Capan-2, 96 h
HGC-27 = assay: Antiproliferative activity against human HGC27 cells after 96 hrs by MTT assay; assay type: functional, cell-based; conditions: HGC-27, 96 h
HepG2 = assay: Antiproliferative activity against human HepG2 cells after 96 hrs by MTT assay; assay type: functional, cell-based; conditions: HepG2, 96 h
[20] = AUC (0 to infinity) in ICR mouse at 3 mg/kg, iv measured after 0.033 to 24 hrs by LC/MS/MS analysis; assay type: ADME, organism-based; design: dose 3 mg/kg, time infinity, route intravenous; conditions: in vivo; method in brief: as §2
[21] = Apparent volume of distribution in ICR mouse at 3 mg/kg, iv measured after 0.033 to 24 hrs by LC/MS/MS analysis; assay type: ADME, organism-based; conditions: in vivo, read-out: Vz; method in brief: as §2
[22] = Mutagenicity in Salmonella typhimurium TA98 at 5 to 500 ug/plate in presence of s9 mix by Ames test; assay type: toxicity, subcellular; conditions: salmonella enterica subsp. enterica serovar typhimurium; method in brief: as §1
[23] = Mutagenicity in Salmonella typhimurium TA100 at 5 to 500 ug/plate in presence of s9 mix by Ames test; assay type: toxicity, subcellular; conditions: salmonella enterica subsp. enterica serovar typhimurium; method in brief: as §1

## COc1ccc(-c2cc(OCCN(C)c3ncc(C(=O)NO)cn3)c3ncnc(C)c3c2)cn1
HCT-116 [1]
  Activity: 16.8%
HCT-116 [2]
  Activity: 2.82%
[3]
  Activity: Non-Toxic
HCT-116 [4]
  Activity: 4.53%
[5]
  AUC(0-t): 133 ng·h/mL
HCT-116 [6]
  Activity: 2.99%
[7]
  Cmax: 417 ng/mL
Histone deacetylase 8
  pIC50: 7.92
[8]
  Activity: Non-Toxic
SW1990
  pIC50: 6.64
[9]
  Activity: Non-Toxic
[10]
  pIC50: 5.20
NCI-H460
  pIC50: 5.57
HCT-116 [11]
  Activity: 5.97%
THP-1
  pIC50: 6.04
HCT-116 [12]
  Activity: 83.6%
[13]
  Activity: Non-Toxic
HCT-116 [14]
  Activity: 29.1%
[15]
  MTD: > 100 mg/kg
[16]
  Activity: Non-Toxic
NCI-H1299
  pIC50: 6.74
[17]
  Cmax: 9.39 ng/mL
[18]
  Tmax: 1.8 min
HCT-116 [19]
  Activity: 9.92%
Capan-2
  pIC50: 6.57
HGC-27
  pIC50: 7.85
HepG2
  pIC50: 7.12
[20]
  AUC: 143 ng·h/mL
[21]
  Vd: 50 L/kg
[22]
  Activity: Non-Toxic
[23]
  Activity: Non-Toxic

## COc1ncc(-c2cc(OCCCCCCC(=O)NO)c3ncnc(C)c3c2)cc1F
HCT-116 [1]
  Activity: 6.56%
HCT-116 [2]
  Activity: 3.64%
[3]
  Activity: Non-Toxic
HCT-116 [4]
  Activity: 1.83%
[5]
  AUC(0-t): 551 ng·h/mL
HCT-116 [6]
  Activity: 4.64%
[7]
  Cmax: 3050 ng/mL
Histone deacetylase 8
  pIC50: 7.74
[8]
  Activity: Non-Toxic
SW1990
  pIC50: 6.05
[9]
  Activity: Non-Toxic
[10]
  pIC50: 5.54
NCI-H460
  pIC50: 5.52
HCT-116 [11]
  Activity: 4.1%
THP-1
  pIC50: 5.27
HCT-116 [12]
  Activity: 88.6%
[13]
  Activity: Non-Toxic
HCT-116 [14]
  Activity: 18.2%
[15]
  MTD: > 100 mg/kg
[16]
  Activity: Non-Toxic
NCI-H1299
  pIC50: 6.00
[17]
  Cmax: 143 ng/mL
[18]
  Tmax: 1.8 min
HCT-116 [19]
  Activity: 7.97%
Capan-2
  pIC50: 6.37
HGC-27
  pIC50: 6.96
HepG2
  pIC50: 5.96
[20]; ICR
  AUC(0-inf): 558 ng·h/mL
[21]
  Vd: 2.57 L/kg
[22]
  Activity: Non-Toxic
[23]
  Activity: Non-Toxic
